≈ marks a conversion by molar mass, not a printed value. Calls of active or inactive are those of the source. No cut-off for these calls is given here.
Tests used:
[1] = system: Pseudomonas aeruginosa; assay: Antibacterial activity against Pseudomonas aeruginosa 15690 assessed as bacterial growth inhibition incubated for 18 hrs by CLSI based broth microdilution method; type: functional
In short: (§1)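 Broth microdilution to CLSI guidelines. Log-phase bacteria grown in Mueller Hinton broth, diluted, then exposed to 2-fold serial dilutions of compound (128 to 0.25 µg/mL or 2 to 0.004 µg/mL). Incubated aerobically 18 h at 37 °C. Growth read as OD600. MIC = lowest concentration giving ≥90% growth inhibition. Three independent assays.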

[2] = system: Staphylococcus aureus; assay: Induction of resistance in Staphylococcus aureus ATCC29213 assessed as fold increase in MIC at 0.5 times MIC after 18 passages incubated for 24 hrs by resistance development assay; type: functional
In short: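 Serial passage of S. aureus ATCC29213. Initial MIC was found by broth microdilution. Bacteria from the 0.5 × MIC tubes (duplicate) were diluted to about 5 × 10^5 CFU/mL and re-exposed to compound for 24 h at 35 °C, then fold increase in MIC was determined. Repeated for 18 passages, with norfloxacin as comparator.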

[3] = Metabolic stability in human liver microsomes assessed as compound remaining preincubated for 5 mins followed by NADPH addition measured after 45 mins by LC/MS analysis; type: ADME, Microsome; conditions: time 50 min, read-out: Stability
In short: (§2)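 Liver microsomes (final protein 0.75 mg/mL) with compound in 100 mM phosphate buffer pH 7.4, preincubated 5 min at 37 °C. Reaction started with NADPH regeneration system, stopped at 5, 15, 30 and 45 min with acetonitrile containing internal standard. Percent remaining measured by LC/MS, with ketanserin as reference; variation given as RSD of area ratio.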

[4] = system: Staphylococcus aureus; assay: Antibacterial activity against Staphylococcus aureus ATCC25923 assessed as bacterial growth inhibition at 1 to 8 times MIC measured after 12 hrs by time kill curve assay relative to control; type: functional
In short: (§3)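 Time-kill: log-phase cultures diluted to about 10^6 CFU/mL in MHB with compound at 1×, 2×, 4× or 8× MIC (vancomycin at 2× MIC), shaken at 37 °C. Samples taken at 3, 6, 12 and 24 h, serially diluted and plated on LB agar. Colonies counted after 24 h at 37 °C; detection limit 10^3 CFU/mL.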

[5] = Metabolic stability in mouse liver microsomes assessed as compound remaining preincubated for 5 mins followed by NADPH addition measured after 15 mins by LC/MS analysis; type: ADME, Microsome; conditions: time 20 min, read-out: Stability; in short: as §2
[6] = Cmax in ICR mouse at 1 mg/kg, iv measured for 0.08 to 24 hrs by LC-MS/MS analysis; type: ADME, organism-based; set-up: time upper 24 hrs, dose 1 mg/kg, time lower 0.08 hrs, route iv; conditions: in vivo
In short: (§4)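 Male ICR mice, single intravenous dose formulated in 5% DMSO, 4% ethanol, 5% Cremophor EL, 86% water. Blood sampled at 5, 15, 30 min, 1, 2, 4, 8 and 24 h; plasma stored at -20 °C. Compound quantified by LC-MS/MS, with parameters from non-compartmental analysis.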

[7] = Metabolic stability in rat liver microsomes assessed as intrinsic clearance preincubated for 5 mins followed by NADPH addition measured upto 45 mins by LC/MS analysis; type: ADME, Microsome; conditions: time < 50 min, read-out: CLH
In short: (§5)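 Liver microsomes at 0.75 mg/mL final protein, with test article and NADPH regeneration system (6 mM) in 100 mM phosphate buffer, pH 7.4. Preincubated 5 min at 37 °C, then started with NADPH. Quenched with acetonitrile containing internal standard at 5, 15, 30 and 45 min, centrifuged, and percent remaining measured by LC/MS. Ketanserin served as reference.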

[8] = Metabolic stability in mouse liver microsomes assessed as compound remaining preincubated for 5 mins followed by NADPH addition measured after 30 mins by LC/MS analysis; type: ADME, Microsome; conditions: time 35 min, read-out: Stability; in short: as §2
[9] = system: Bacillus subtilis; assay: Antibacterial activity against Bacillus subtilis ATCC9372 assessed as reduction in bacterial count at 2 times MIC measured for 3 hrs by time kill curve assay; type: functional, organism-based; in short: as §3
[10] = Metabolic stability in mouse liver microsomes assessed as compound remaining preincubated for 5 mins followed by NADPH addition measured after 5 mins by LC/MS analysis; type: ADME, Microsome; conditions: time 10 min, read-out: Stability; in short: as §2
[11] = Metabolic stability in rat liver microsomes assessed as compound remaining preincubated for 5 mins followed by NADPH addition measured after 5 mins by LC/MS analysis; type: ADME, Microsome; conditions: time 10 min, read-out: Stability; in short: as §2
[12] = Metabolic stability in human liver microsomes assessed as compound remaining preincubated for 5 mins followed by NADPH addition measured immediately by LC/MS analysis; type: ADME, Microsome; conditions: read-out: Stability; in short: as §2
[13] = system: Staphylococcus aureus; assay: Antibacterial activity against ampicillin/kanamycin-resistant Staphylococcus aureus 6917 assessed as bacterial growth inhibition incubated for 18 hrs by CLSI based broth microdilution method; type: functional; in short: as §1
[14] = Metabolic stability in mouse liver microsomes assessed as half life preincubated for 5 mins followed by NADPH addition measured upto 45 mins by LC/MS analysis; type: ADME, Microsome; conditions: time < 50 min; in short: as §5
[15] = system: Bacillus subtilis; assay: Antibacterial activity against Bacillus subtilis ATCC9372 assessed as bacterial growth inhibition incubated for 18 hrs by CLSI based broth microdilution method; type: functional
In short: (§6)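 CLSI broth microdilution. Log-phase bacteria in Mueller Hinton broth added to 2-fold serial dilutions spanning 128 to 0.25 or 2 to 0.004 µg/mL. Incubated aerobically for 18 h at 37 °C, then OD600 read. MIC is the lowest concentration giving ≥90% growth inhibition; three independent assays.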

[16] = system: Staphylococcus aureus; assay: Antibacterial activity against Staphylococcus aureus ATCC25923 infected in ICR mouse assessed as reduction in bacterial burden in plasma at 25 mg/kg, ip by colony forming unit assay; type: functional, organism-based
[17] = system: Bacillus subtilis; assay: Antibacterial activity against Bacillus subtilis MG27 assessed as bacterial growth inhibition incubated for 18 hrs by CLSI based broth microdilution method; type: functional; in short: as §6
[18] = Half life in ICR mouse at 1 mg/kg, iv measured for 0.08 to 24 hrs by LC-MS/MS analysis; type: ADME, organism-based; conditions: in vivo, time 0.08-24 hrs; in short: as §4
[19] = Metabolic stability in mouse liver microsomes assessed as compound remaining preincubated for 5 mins followed by NADPH addition measured after 45 mins by LC/MS analysis; type: ADME, Microsome; conditions: time 50 min, read-out: Stability; in short: as §2
[20] = system: Staphylococcus aureus; assay: Antibacterial activity against Staphylococcus aureus ATCC25923 assessed as reduction in bacterial count at 4 times MIC measured for 3 hrs by time kill curve assay; type: functional, organism-based; in short: as §3

## Cc1cc(Cl)ccc1-c1cccc(COc2ccc(F)c(C(N)=O)c2F)c1
[1]
  MIC: > 128 µg/mL
[2]
  fold change (FC): 4
[3]
  remaining at 0.75 h: 75%
[4]
  inhibition (INH): 100%
[5]
  remaining at 0.25 h: 11.9%
[6]
  Cmax: 480 ng/mL
[7]
  CLint scaled: 183 mL/min/kg
[8]
  remaining at 0.5 h: 1.74%
[9]
  Activity: Active
[10]
  remaining at 5 min: 53.1%
[11]
  remaining at 5 min: 73.7%
[12]
  remaining at 0 min: 100%
[13]
  MIC: 0.125 µg/mL (≈ 0.322 µM)
[14]
  half-life: 5.09 min
[15]
  MIC: 0.016 µg/mL (≈ 0.0413 µM)
[16]
  Activity: Active
[17]
  MIC: 0.031 µg/mL (≈ 0.0799 µM)
[18]
  t1/2: 16.8 min
[19]
  remaining at 0.75 h: 0.46%
[20]
  Activity: Active

— ChEMBL document CHEMBL5338714, “Design, synthesis and biological evaluation of biphenyl-benzamides as potent FtsZ inhibitors” (Eur J Med Chem, 2022)
